Test results from ChEMBL document CHEMBL1649391, “A systematic protocol for the characterization of Hsp90 modulators” (Bioorg Med Chem, 2011).
Activity calls are given as the source filed them. No cut-off for these calls is given here.

Columns and labels:
[1] = molecular target: T1, Heat shock protein HSP 90 (Oryctolagus cuniculus) (UniProt P11500); assay: Modulation proteolytic fingerprint of HSP90 in rabbit reticulocyte lysates at 10 uM after 5 mins by SDS-PAGE analysis in presence of 125 ug/ml of trypsin
T1 sequence (whole entry): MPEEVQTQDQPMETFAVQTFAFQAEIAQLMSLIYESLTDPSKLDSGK
Method in brief: (§1)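 TnT rabbit reticulocyte lysate (50% v/v) with an ATP-regenerating system (10 mM creatine phosphate, 20 units/mL creatine phosphokinase) and 75 mM KCl. Drug or vehicle was added for 5 min at 37 °C, then the mix was chilled. TPCK-trypsin (0, 50 or 125 μg/ml) was added on ice for 6 min. Reactions were stopped by boiling in SDS sample buffer, then run on SDS-PAGE and Western blotted with antibodies to the Hsp90 N-terminus and C-terminus.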

LNCaP [2] = assay: Ratio of compound IC50 to KU135 IC50 for human LNCAP cells; type: functional
[3] = molecular target: Heat shock protein HSP 90-beta (Homo sapiens) (UniProt P08238); assay: Inhibition of HSP90 in human MCF7 cells assessed as degradation of Hsp70 protein up to 50 uM after 48 hrs by Western blotting; type: cell-based
Sequence of Heat shock protein HSP 90-beta (Homo sapiens) (P08238 whole entry): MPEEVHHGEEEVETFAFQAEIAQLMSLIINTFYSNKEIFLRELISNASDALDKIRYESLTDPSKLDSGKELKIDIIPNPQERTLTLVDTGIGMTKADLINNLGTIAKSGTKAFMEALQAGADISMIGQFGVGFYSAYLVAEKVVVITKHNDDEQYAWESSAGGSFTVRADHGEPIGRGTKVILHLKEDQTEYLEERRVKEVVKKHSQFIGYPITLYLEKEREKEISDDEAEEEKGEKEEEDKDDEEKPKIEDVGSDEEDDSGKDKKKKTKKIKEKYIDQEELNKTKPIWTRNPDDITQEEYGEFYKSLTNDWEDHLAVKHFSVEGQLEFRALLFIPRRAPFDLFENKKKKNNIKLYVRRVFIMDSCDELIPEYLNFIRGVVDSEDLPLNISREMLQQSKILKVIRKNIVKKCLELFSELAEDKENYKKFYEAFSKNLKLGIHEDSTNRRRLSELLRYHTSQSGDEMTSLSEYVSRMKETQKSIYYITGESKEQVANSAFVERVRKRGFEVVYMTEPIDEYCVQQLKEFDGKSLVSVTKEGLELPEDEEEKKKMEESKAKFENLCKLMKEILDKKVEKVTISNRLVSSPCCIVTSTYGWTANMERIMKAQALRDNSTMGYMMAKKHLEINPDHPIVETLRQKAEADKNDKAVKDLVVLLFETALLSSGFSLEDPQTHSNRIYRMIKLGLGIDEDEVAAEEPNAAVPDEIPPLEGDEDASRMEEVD
Method in brief: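 MCF-7 cells were grown in DMEM/F-12 with nonessential amino acids, 2 mM glutamine, penicillin/streptomycin and 10% FBS at 37 °C and 5% CO2. Cells were seeded at 1×10⁶ per dish and left to attach overnight. They were then exposed to varying compound concentrations for 48 h, harvested, and Western blotted for Hsp90 client proteins and Hsp70.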

[4] = molecular target: Heat shock protein HSP 90-alpha (Homo sapiens) (UniProt P07900); assay: Inhibition of human HSP90alpha expressed in yeast PP30 cells co-expressing HSF-lacZ reporter assessed as inhibition of heat stress-induced response at 100 uM after 3 hrs; type: cell-based
Method in brief: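 Yeast PP30 carrying human Hsp90α as its sole Hsp90 was transformed with a 3×HSE-lacZ reporter and grown at 30 °C in uracil-dropout 2% glucose medium to 2–3×10⁶ cells/ml. Cells were treated with compound, then heat-shocked for 1 h at 39 °C. In lysates, β-galactosidase was read with ONPG in buffer Z pH 7.0 at 30 °C, stopped with Na2CO3, read at OD420 and normalized to protein.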

[5] = Ratio of compound IC50 to KU135 IC50 for human LNCaP-LN3 cells; type: functional
[6] = molecular target: Heat shock protein HSP 90-beta (Homo sapiens) (UniProt P08238); assay: Inhibition of HSP90 binding to Cdc37 in human SKBR-3 cells by Western blotting; type: cell-based
Method in brief: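 SKBr-3 cells were treated for 24 h at 0–10 μM. Cells were lysed in NP-40/molybdate Tris buffer pH 7.4 for 2 h at 4 °C, then centrifuged. Lysate protein (500 μg) was immunoprecipitated with anti-Hsp90 for 2 h, then with protein G agarose overnight at 4 °C. Washed precipitates were immunoblotted for Hsp90 and Cdc37.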

LNCaP [7] = assay: Antiproliferative activity against human LNCAP cells; type: functional, cell-based
[8] = molecular target: Heat shock protein HSP 90-beta (Homo sapiens) (UniProt P08238); assay: Displacement of geldanamycin bound sepharose from HSP90 after 5 mins by affinity chromatography analysis
Method in brief: (§2)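 Lysate with the ATP-regenerating mix was preincubated for 5 min at 37 °C, then loaded onto novobiocin-epoxy-sepharose or onto geldanamycin-derivatized AffiGel beads blocked with BSA. Columns were washed with 20 volumes of buffer containing 0.15 M NaCl. Bound Hsp90 was eluted with a linear 0–5 mM compound gradient in the dark at 4 °C. Eluates were run on 12.5% SDS-PAGE and immunoblotted for Hsp90.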

[9] = molecular target: T1, Heat shock protein HSP 90 (Oryctolagus cuniculus); assay: Modulation proteolytic fingerprint of HSP90 in rabbit reticulocyte lysates at 20 uM after 5 mins by SDS-PAGE analysis in presence of 125 ug/ml of trypsin; method in brief: as §1
[10] = molecular target: Heat shock protein HSP 90-beta (Homo sapiens) (UniProt P08238); assay: Displacement of novobiocin bound sepharose from HSP90 after 5 mins by affinity chromatography analysis; method in brief: as §2

Compound: COc1cccc(-c2cc(C(=O)Nc3cc4cc(OC)c(OC(C)=O)c(C)c4oc3=O)ccc2OC)c1
- Activity [1]: Active
- Ratio IC50 (LNCaP [2]): 1000
- Activity [3]: inactive
- Activity [4]: Active
- Ratio IC50 [5]: 1000

Compound: O=C(O)CCc1nn(Cc2ccc(Cl)cc2Cl)c2cc(C(F)(F)F)ccc12
- Activity [6]: Dose-dependent effect
- Activity (LNCaP [7]): inactive
- Activity [3]: inactive
- Activity [8]: Active
- Activity [9]: Active

Compound: COc1cccc(-c2cc(C(=O)Nc3cc4ccc(O[C@@H]5OC(C)(C)[C@H](OC)[C@@H](O)[C@H]5O)c(OC)c4oc3=O)ccc2OC)c1
- Activity (LNCaP [7]): inactive
- Activity [1]: Active
- Activity [3]: inactive

Compound: CO[C@@H]1[C@@H](OC(N)=O)[C@@H](O)[C@H](Oc2ccc3c(O)c(NC(=O)c4ccc(O)c(CC=C(C)C)c4)c(=O)oc3c2C)OC1(C)C [NOVOBIOCIN]
- Activity [10]: inactive
- IC50 (LNCaP [7]): 420 nM
- Activity [1]: Active
- Activity [3]: inactive
- Activity [4]: Active

Compound: CO[C@@H]1[C@@H](O)[C@@H](O)[C@H](Oc2ccc3cc(NC(=O)CCCCCCC(=O)Nc4cc5ccc(O[C@H]6OC(C)(C)[C@@H](OC)[C@H](O)[C@@H]6O)cc5oc4=O)c(=O)oc3c2C)OC1(C)C
- Activity [1]: Active
- Activity [3]: inactive

Compound: CO[C@@H]1[C@@H](O)[C@@H](O)[C@H](Oc2ccc3cc(NC(C)=O)c(=O)oc3c2)OC1(C)C
- Activity [1]: Active
- Activity [3]: inactive

Compound: CC1=C(O)C(=O)C=C2C1=CC=C1[C@@]2(C)CC[C@@]2(C)[C@@H]3C[C@](C)(C(=O)O)CC[C@]3(C)CC[C@]12C
- Activity [6]: Dose-dependent effect
- Activity (LNCaP [7]): inactive
- Activity [3]: inactive
- Activity [8]: Active
- Activity [9]: Active

Compound: CO[C@@H]1[C@@H](OC(=O)c2ccc(C)[nH]2)[C@@H](O)[C@@H](Oc2ccc3c(O)c(NC(=O)c4c[nH]c(C(=O)Nc5c(O)c6ccc(O[C@H]7OC(C)(C)[C@H](OC)[C@@H](OC(=O)c8ccc(C)[nH]8)[C@H]7O)c(C)c6oc5=O)c4C)c(=O)oc3c2C)OC1(C)C
- Activity (LNCaP [7]): inactive
- Activity [1]: Active
- Activity [3]: inactive

Compound: CC(=O)O[C@@H]1C[C@H]2C(C)(C)C(=O)C=C[C@]2(C)[C@H]2CC[C@@]3(C)[C@H](c4ccoc4)OC(=O)[C@H]4O[C@]43[C@@]21C
- Activity [6]: Dose-dependent effect
- Activity (LNCaP [7]): inactive
- Activity [3]: inactive
- Activity [8]: Active
- Activity [9]: Active

Compound: CO[C@@H]1[C@@H](O)[C@@H](O)[C@H](Oc2ccc3cc(NC(C)=O)c(=O)oc3c2C)OC1(C)C
- Activity [1]: Active
- Activity [3]: inactive
